The subject of one series is Bacteria. In words: Inhibition of beta-lactamase AmpC (unknown origin) pre-incubated with compound for 5 mins followed by substrate addition and measured after 1.5 mins by absorbance based plate reader analysis. Conditions: time 6.5 min. The method, boiled down: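 AmpC at 2 nM preincubated 5 min with compound at room temperature in 50 mM KPi, pH 7.0, with 1% v/v DMSO. Started with 50 μM CENTA (read at 405 nm) or 50 μM nitrocefin (read at 490 nm), monitored 1 min 30 s. Initial rate taken as % of DMSO control. Top concentration in triplicate; eight-point half-log curves in triplicate where inhibition exceeded 40%.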

Series [1] has as its target Replicase polyprotein 1ab (Severe acute respiratory syndrome coronavirus 2, UniProt P0DTD1). Kind of series: Inhibition of N-terminal 6His/SUMO-tagged SARS-CoV-2 NSP14 expressed in Escherichia coli Rosetta 2 (DE3) PlysS cells using 5'GpppACCCCCCCCC-Biotin 3' and 3H-SAM as substrates incubated for 30 mins by TopCount scintillation proximity assay. On the technique in general: SPA uses beads or plates that emit light when radiolabelled molecules are held near them.

The target in series [2] is Replicase polyprotein 1ab (Severe acute respiratory syndrome coronavirus 2) (UniProt P0DTD1). In words: Non-covalent inhibition of N-terminal 6His/SUMO-tagged SARS-CoV-2 NSP14 expressed in Escherichia coli Rosetta 2 (DE3) PlysS cells using 5'GpppACCCCCCCCC-Biotin 3' and 3H-SAM as substrates incubated for 30 mins by TopCount scintillation proximity assay. The method, boiled down:
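Radiometric N7-MTase assay tracking [3H]-methyl transfer from SAM onto the cap of […] RNA, run with 0.01% v/v Triton X-100. Concentration–response in triplicate to give IC50.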

The target is the same in series [3]. Kind of series: Competitive inhibition of N-terminal 6His/SUMO-tagged SARS-CoV-2 NSP14 expressed in Escherichia coli Rosetta 2 (DE3) PlysS cells using 5'GpppACCCCCCCCC-Biotin 3' and 3H-SAM as substrates at increasing concentration incubated for 30 mins by TopCount scintillation proximity assay. The method in brief: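 Competition pattern read from IC50 shifts. […] Separately, SAM fixed at 1.25 μM (5× Km) with RNA varied up to 0.5 μM (10× Km). A linear rise of IC50 with substrate concentration was taken as competitive inhibition.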

Series [4] addresses Histone-lysine N-methyltransferase SUV39H1 (Homo sapiens) (UniProt O43463). Kind of series: Inhibition of human SUV39H1 using Biotin-tagged histone H3 and 3H-SAM as substrate at 10 uM incubated for 1 hrs by TopCount scintillation proximity assay relative to control. The method, boiled down:
(§1)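 Selectivity panel against human SAM-dependent methyltransferases, radiometric format. Single test concentration of 10 μM, triplicate, read as percent inhibition.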

Series [5] concerns the target RNA 5'-monophosphate methyltransferase (Homo sapiens) (UniProt Q7Z5W3). Kind of series: Inhibition of human BCDIN3D using biotin-tagged microRNA-145 and 3H-SAM as substrate at 10 uM incubated for 1 hrs by TopCount scintillation proximity assay relative to control. The method, boiled down: (§2)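 Human methyltransferase panel, radiometric assays. Each compound tested at a single 10 μM concentration in triplicate. Enzymes inhibited by more than 50% were taken on to concentration–response.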

The target of series [6] is Histone-lysine N-methyltransferase SUV39H2 (Homo sapiens) (UniProt Q9H5I1). In words: Inhibition of human SUV39H2 using Biotin-tagged histone H3 and 3H-SAM as substrate at 10 uM incubated for 1 hrs by TopCount scintillation proximity assay relative to control. The method in brief: as §1
Series [7] deals with Histone-lysine N-methyltransferase KMT5C (Homo sapiens) (UniProt Q86Y97). In words: Inhibition of human SUV420H2 using Biotin-tagged H4K20me1 and 3H-SAM as substrate at 10 uM incubated for 1 hrs by TopCount scintillation proximity assay relative to control. The method, boiled down: as §1
The target of series [8] is Protein arginine N-methyltransferase 1 (Homo sapiens, UniProt Q99873). In words: Inhibition of human PRMT1 using biotin-tagged Histone H4 and 3H-SAM as substrate at 10 uM incubated for 1 hrs by TopCount scintillation proximity assay relative to control. The method, boiled down:
as §2

The target of series [9] is Histone-arginine methyltransferase CARM1 (Homo sapiens) (UniProt Q86X55). Kind of series: Inhibition of human PRMT4 using biotin-tagged Histone H3 and 3H-SAM as substrate at 10 uM incubated for 1 hrs by TopCount scintillation proximity assay relative to control. The method, boiled down: as §2
Series [10] deals with Protein arginine N-methyltransferase 5 (Homo sapiens) (UniProt O14744). In words: Inhibition of human PRMT5 using biotin-tagged Histone H4 and 3H-SAM as substrate at 10 uM incubated for 1 hrs by TopCount scintillation proximity assay relative to control. The method in brief: as §2
Series [11] deals with Protein arginine N-methyltransferase 8 (Homo sapiens) (UniProt Q9NR22). In words: Inhibition of human PRMT8 using biotin-tagged Histone H4 and 3H-SAM as substrate at 10 uM incubated for 1 hrs by TopCount scintillation proximity assay relative to control. The method in brief:
as §2

Series [12] concerns the target Protein arginine N-methyltransferase 9 (Homo sapiens) (UniProt Q6P2P2). Kind of series: Inhibition of human PRMT9 using biotin-tagged SAP145 and 3H-SAM as substrate at 10 uM incubated for 1 hrs by TopCount scintillation proximity assay relative to control. The method in brief: as §2
Series [13] addresses Histone-lysine N-methyltransferase PRDM9 (Homo sapiens) (UniProt Q9NQV7). Kind of series: Inhibition of human PRDM9 using biotin-tagged Histone H3 and 3H-SAM as substrate at 10 uM incubated for 1 hrs by TopCount scintillation proximity assay relative to control. The method, boiled down: as §2
Series [14] deals with Histone-lysine N-methyltransferase SETDB1 (Homo sapiens) (UniProt Q15047). In words: Inhibition of human SETDB1 using biotin-tagged Histone H3 and 3H-SAM as substrate at 10 uM incubated for 1 hrs by TopCount scintillation proximity assay relative to control. The method in brief:
as §1

The target in series [15] is Histone-lysine N-methyltransferase SETD2 (Homo sapiens) (UniProt Q9BYW2). Kind of series: Inhibition of human SETD2 using biotin-tagged Histone H3 and 3H-SAM as substrate at 10 uM incubated for 1 hrs by TopCount scintillation proximity assay relative to control. The method, boiled down: as §1
For series [16], the target named is N-lysine methyltransferase KMT5A (Homo sapiens) (UniProt Q9NQR1). In words: Inhibition of human SETD8 using biotin-tagged Histone H4 and 3H-SAM as substrate at 10 uM incubated for 1 hrs by TopCount scintillation proximity assay relative to control. The method in brief: as §1
In series [17] the target is Histone-lysine N-methyltransferase 2C (Homo sapiens) (UniProt Q8NEZ4). In words: Inhibition of human MLL3 using biotin-tagged Histone H3 and 3H-SAM as substrate at 10 uM incubated for 1 hrs by TopCount scintillation proximity assay relative to control. The method, boiled down:
as §2

A further series is filed under the species Homo sapiens. Kind of series: Inhibition of human EZH2 using biotin-tagged Histone H3 and 3H-SAM as substrate at 10 uM incubated for 1 hrs by TopCount scintillation proximity assay relative to control. The method, boiled down: as §2
In series [18] the target is Histone-lysine N-methyltransferase NSD2 (Homo sapiens) (UniProt O96028). Kind of series: Inhibition of human NSD2 using chicken nucleosome and 3H-SAM as substrate at 10 uM incubated for 1 hrs by TopCount scintillation proximity assay relative to control. The method, boiled down: as §2
The nature of series [19]: Aggregation property of the compound in KPi buffer at pH 7.0 assessed as formation of colloid-like particles by dynamic light scattering analysis. It counts as physicochemical. The method in brief: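 Compounds diluted as 8-point half-log series in filtered 50 mM KPi, pH 7.0, with 1% v/v DMSO final. Particles detected by dynamic light scattering, triplicate at each concentration. CAC taken as the intersection of separate nonlinear fits to aggregating (>10^6 scattering intensity) and non-aggregating data.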

pIC50: −log10 of the molar value. Activity calls are given as the source filed them. No cut-off for these calls is given here.

The term inhibition denotes the share of the control response that was lost under treatment. By pIC50 is commonly meant the IC50 on a negative log10 scale, so that one unit is a factor of ten. Higher therefore signals a low IC50.

Sequence of Histone-arginine methyltransferase CARM1 (Homo sapiens) (Q86X55 whole entry): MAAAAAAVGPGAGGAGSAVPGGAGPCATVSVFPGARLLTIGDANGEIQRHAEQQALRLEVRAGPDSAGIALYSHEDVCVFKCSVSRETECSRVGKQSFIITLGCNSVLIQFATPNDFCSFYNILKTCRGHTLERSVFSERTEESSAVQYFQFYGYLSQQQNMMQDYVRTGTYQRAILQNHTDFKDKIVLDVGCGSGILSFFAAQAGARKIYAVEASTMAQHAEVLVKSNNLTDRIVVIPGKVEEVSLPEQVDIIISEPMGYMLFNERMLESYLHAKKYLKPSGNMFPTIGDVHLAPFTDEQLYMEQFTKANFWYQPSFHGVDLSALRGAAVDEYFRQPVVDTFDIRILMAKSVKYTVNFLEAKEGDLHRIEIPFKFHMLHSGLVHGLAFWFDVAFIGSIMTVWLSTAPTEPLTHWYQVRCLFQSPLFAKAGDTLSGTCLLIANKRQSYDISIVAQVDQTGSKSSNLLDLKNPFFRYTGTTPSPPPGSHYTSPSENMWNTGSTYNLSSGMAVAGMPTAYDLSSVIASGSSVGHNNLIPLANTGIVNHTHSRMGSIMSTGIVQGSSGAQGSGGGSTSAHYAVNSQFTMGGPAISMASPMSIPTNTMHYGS
Sequence of Histone-lysine N-methyltransferase NSD2 (Homo sapiens) (O96028 whole entry): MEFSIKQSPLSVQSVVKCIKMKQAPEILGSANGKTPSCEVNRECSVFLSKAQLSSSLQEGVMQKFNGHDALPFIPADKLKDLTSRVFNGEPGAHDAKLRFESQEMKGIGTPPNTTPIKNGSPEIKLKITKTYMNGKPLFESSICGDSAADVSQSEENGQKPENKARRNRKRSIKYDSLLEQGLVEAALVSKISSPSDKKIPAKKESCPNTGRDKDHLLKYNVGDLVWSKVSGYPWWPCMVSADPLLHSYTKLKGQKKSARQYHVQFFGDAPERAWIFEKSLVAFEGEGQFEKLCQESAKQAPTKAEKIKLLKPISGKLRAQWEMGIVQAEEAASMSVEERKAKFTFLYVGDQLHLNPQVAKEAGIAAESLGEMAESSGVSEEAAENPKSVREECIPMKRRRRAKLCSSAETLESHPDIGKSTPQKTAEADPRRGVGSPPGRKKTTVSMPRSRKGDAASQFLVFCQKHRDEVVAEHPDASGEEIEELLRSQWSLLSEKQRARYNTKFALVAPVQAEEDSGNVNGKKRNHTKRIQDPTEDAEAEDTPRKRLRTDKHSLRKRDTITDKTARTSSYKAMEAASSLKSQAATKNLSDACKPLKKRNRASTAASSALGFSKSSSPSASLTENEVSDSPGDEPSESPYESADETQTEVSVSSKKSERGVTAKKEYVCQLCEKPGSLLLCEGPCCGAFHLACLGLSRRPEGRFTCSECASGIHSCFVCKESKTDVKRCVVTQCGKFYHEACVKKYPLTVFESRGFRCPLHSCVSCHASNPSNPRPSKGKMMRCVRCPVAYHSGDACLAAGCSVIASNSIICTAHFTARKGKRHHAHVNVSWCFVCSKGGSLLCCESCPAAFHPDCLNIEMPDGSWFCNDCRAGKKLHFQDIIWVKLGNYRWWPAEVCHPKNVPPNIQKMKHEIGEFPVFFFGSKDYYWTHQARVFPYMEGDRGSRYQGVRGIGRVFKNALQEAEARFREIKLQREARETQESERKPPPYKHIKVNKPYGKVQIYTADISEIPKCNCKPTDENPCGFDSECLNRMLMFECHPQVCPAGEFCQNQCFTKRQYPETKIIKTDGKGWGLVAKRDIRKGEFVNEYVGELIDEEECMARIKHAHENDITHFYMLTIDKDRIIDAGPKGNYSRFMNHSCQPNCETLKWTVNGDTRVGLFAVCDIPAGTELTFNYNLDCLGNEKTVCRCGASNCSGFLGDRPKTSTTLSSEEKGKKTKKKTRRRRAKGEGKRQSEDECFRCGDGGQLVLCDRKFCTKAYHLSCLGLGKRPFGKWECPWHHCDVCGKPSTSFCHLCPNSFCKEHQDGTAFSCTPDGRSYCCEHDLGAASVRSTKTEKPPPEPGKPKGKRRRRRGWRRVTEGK
Sequence of Protein arginine N-methyltransferase 5 (Homo sapiens) (O14744 whole entry): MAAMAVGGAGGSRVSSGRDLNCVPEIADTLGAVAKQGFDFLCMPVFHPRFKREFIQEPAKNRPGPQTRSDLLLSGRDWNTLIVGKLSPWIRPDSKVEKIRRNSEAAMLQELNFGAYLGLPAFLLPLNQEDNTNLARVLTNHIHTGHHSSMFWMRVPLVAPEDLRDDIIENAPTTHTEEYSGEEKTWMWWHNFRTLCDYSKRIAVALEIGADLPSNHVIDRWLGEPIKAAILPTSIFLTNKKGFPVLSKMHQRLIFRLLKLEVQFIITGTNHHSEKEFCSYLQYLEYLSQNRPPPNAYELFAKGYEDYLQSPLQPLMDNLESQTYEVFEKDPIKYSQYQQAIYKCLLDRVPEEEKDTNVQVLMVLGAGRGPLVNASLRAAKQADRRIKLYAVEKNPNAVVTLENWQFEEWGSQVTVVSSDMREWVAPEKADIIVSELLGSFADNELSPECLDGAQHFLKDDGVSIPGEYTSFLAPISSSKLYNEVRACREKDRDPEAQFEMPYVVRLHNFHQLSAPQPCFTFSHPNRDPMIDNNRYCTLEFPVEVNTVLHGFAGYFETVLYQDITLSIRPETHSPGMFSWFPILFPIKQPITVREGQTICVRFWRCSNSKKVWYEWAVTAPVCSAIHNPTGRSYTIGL
Sequence of RNA 5'-monophosphate methyltransferase (Homo sapiens) (Q7Z5W3 whole entry): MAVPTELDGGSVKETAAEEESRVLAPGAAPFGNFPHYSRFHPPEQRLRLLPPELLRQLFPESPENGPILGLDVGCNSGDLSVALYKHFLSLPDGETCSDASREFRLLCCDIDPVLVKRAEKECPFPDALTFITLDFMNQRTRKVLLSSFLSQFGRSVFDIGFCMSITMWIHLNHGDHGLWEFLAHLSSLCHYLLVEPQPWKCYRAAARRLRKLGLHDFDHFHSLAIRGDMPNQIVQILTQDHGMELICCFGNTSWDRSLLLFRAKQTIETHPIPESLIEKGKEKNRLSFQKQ
Sequence of Histone-lysine N-methyltransferase SUV39H1 (Homo sapiens) (O43463 whole entry): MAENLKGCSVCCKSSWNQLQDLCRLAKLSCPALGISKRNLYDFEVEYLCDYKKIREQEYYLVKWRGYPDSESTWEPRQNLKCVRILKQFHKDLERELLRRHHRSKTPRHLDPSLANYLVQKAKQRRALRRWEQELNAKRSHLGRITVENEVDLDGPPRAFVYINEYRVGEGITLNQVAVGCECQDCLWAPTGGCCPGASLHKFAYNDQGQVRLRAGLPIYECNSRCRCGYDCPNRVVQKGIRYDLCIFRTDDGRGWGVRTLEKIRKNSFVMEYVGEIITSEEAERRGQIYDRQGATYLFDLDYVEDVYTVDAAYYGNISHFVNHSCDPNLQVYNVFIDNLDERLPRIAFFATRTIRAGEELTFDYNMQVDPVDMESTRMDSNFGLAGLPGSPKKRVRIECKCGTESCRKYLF
Sequence of Protein arginine N-methyltransferase 8 (Homo sapiens) (Q9NR22 2-394 limits assumed): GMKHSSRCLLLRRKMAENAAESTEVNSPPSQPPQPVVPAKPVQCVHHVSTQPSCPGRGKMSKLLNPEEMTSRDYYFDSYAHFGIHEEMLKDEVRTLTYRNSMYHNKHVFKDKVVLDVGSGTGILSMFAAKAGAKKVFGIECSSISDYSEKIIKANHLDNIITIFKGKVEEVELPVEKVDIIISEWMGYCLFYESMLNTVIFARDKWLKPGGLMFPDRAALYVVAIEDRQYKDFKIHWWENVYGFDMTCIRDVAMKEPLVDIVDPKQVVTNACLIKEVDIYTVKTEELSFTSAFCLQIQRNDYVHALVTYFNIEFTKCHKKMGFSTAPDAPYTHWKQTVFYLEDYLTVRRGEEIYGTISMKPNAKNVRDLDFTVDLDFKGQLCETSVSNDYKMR
Sequence of Protein arginine N-methyltransferase 1 (Q99873 whole entry, looked up): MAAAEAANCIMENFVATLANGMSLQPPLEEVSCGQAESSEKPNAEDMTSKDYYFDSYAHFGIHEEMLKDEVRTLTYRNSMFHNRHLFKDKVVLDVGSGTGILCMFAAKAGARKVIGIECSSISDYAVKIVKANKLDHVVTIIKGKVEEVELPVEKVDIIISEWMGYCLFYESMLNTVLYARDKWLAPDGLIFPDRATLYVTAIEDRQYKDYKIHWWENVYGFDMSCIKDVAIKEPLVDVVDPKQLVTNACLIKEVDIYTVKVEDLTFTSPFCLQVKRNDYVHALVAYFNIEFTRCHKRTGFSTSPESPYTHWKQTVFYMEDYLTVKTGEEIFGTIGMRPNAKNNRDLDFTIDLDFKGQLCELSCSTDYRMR
Sequence of Protein arginine N-methyltransferase 9 (Homo sapiens) (Q6P2P2 whole entry): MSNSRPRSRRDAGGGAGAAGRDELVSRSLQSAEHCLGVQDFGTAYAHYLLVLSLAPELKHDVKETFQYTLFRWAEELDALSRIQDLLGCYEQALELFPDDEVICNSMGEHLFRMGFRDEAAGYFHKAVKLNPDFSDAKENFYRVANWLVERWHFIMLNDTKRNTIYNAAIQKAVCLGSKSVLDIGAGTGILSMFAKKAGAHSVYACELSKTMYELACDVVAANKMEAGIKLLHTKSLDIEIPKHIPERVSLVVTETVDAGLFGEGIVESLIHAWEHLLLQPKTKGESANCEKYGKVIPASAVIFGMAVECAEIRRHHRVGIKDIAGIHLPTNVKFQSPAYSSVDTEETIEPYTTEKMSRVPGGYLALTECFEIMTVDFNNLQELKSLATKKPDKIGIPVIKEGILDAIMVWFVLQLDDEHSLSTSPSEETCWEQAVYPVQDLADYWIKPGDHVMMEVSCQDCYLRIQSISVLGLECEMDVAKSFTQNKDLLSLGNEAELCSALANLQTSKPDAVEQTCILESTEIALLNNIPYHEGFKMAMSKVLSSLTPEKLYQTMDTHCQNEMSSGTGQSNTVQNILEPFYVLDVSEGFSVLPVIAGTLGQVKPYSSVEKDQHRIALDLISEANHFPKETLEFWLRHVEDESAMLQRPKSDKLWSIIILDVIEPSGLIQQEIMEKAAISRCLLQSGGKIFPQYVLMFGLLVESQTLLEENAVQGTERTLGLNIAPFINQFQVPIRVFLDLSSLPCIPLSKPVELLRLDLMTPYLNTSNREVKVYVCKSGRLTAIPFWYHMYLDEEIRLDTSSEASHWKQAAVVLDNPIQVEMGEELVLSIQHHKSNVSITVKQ

With `Cc1c(C(=O)/C=C/c2ccc(O)c([N+](=O)[O-])c2)c(C#N)c2n1CCC2`, the inhibition result (in the series with Bacteria; in series [2]; in [3]) was “Active” throughout. The compound also showed a pIC50 in [1] of 4.30. The inhibition in [4], in series [5], in [6], in [7], in series [8] and in series [9] was less than 50% throughout. Moreover, the inhibition in series [10], in series [11], in [12], in series [13], in series [14] and in series [15] was less than 50% each time. In addition, the inhibition (in series [16]; in [17]; in the series filed under Homo sapiens; in series [18]) was less than 50% in each case. The Activity result in [19] is “Not Active”.

(Values after ChEMBL document CHEMBL5338825, “Structure-Based Discovery of Inhibitors of the SARS-CoV-2 Nsp14 N7-Methyltransferase” (J Med Chem, 2023).)
